PubChem BioAssay
Values without a mark were called inactive. The source made the active and inactive calls.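 Rule for the calls, unless noted: active = a full or partial loss of lipid-probe fluorescence in the fish gall bladder, intestine or both, judged by eye; inactive = no fluorescence loss, or compound toxic to the fish.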

Target: Muscarinic acetylcholine receptor M4 (Homo sapiens) (UniProt P08173)
Experiment: compounds altering M4/GIRK thallium flux, either direction, primary screen, M4 allosteric agonist project, cell-based, HEK293 M4/GIRK, BTC-AM (AID 625;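 active = fluorescence slope after compound addition differing from the mean of all tested samples at 99.7% confidence, mostly higher but some lower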;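 note: thallium influx through GIRK channels coupled to M4 in HEK293 cells with BTC-AM dye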)
Conditions: at 10 µM, actives lie on both sides
Summary of the method: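 Material – HEK293 cells with M4 receptor and GIRK channels · Buffer or medium – pH 7.3 thallium assay buffer · Doses – one dose, 10 µM final · Timing – cells overnight at 37 °C, BTC-AM loading 1 h, reads 2 min total · Measured by – kinetic fluorescence with BTC-AM dye · Controls – carbachol and DMSO controls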

Muscarinic acetylcholine receptor M4 (Homo sapiens), sequence (P08173 whole entry, looked up): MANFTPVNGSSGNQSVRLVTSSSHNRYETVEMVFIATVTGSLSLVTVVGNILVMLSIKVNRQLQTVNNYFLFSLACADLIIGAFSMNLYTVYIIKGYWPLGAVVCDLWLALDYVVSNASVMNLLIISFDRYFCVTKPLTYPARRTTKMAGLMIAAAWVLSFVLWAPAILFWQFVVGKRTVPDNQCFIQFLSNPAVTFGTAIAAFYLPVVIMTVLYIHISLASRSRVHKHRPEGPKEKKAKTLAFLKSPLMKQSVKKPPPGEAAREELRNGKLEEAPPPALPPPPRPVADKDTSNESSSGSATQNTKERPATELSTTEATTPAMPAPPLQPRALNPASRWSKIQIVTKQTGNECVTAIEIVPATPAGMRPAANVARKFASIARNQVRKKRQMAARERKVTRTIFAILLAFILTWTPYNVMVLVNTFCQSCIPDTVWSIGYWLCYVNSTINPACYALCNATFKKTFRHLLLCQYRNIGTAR

Row | Compound | fluorescence slope
1 | CN1CCN(C2=Nc3cc(Cl)ccc3Nc3ccccc32)CC1 | 0.00391
2 | CCOC(=O)C(OC(=O)c1sc(=S)n(C)c1C)C(C)=O (stereo unspecified) | 0.00794
3 | COc1ccc(Cn2ccnc2)cc1Br | 0.00733
4 | CC1(C)CC(=O)C=C(N=CC2=C(O)CC(C)(C)CC2=O)C1 | 0.00557
5 | CC1(C)CC(=O)C(C=N)=C(O)C1 | 0.00587
6 | COc1cc(C(=O)Nc2ccccn2)cc(OC)c1OC | 0.00377
7 | CCOC(=O)C(Oc1ccc(=O)[nH]n1)C(C)=O (stereo unspecified) | 0.00606
8 | O=P(Cc1nnco1)(c1ccccc1)c1ccccc1 | 0.00527
9 | C=CCNc1nc(C2(C)CC3(CC(C)(C)OC3=O)C(=O)O2)cs1 (stereo unspecified) | 0.0082
10 | CCCCCOc1ccc(Cl)cc1CN1CCOCC1 | 0.00599
11 | COC(=O)C1C(=O)NCC1c1ccccc1 (stereo unspecified) | 0.00479
12 | CC(=O)Oc1oc(-c2ccccc2)nc1/C=N/c1ccccn1 | 0.00577
13 | CC1(C)CC(=O)C=C(NCCO)C1 | 0.00557
14 | O=C(NCCO)C1(c2ccccc2)CCCC1 | 0.00732
15 | Cc1cc(N/C=C/C(=O)c2cccc3ccccc23)no1 | 0.00616
16 | Cc1nc2sc(C)c(C)c2c(=O)o1 | 0.0058
17 | O=C(CCN1CCc2ccccc21)c1ccc2c(c1)OCCO2 | 0.00393
18 | O=C(c1ccc(N2C(=O)C3CC=C(Cl)CC3C2=O)cc1)N1CCCCC1 (stereo unspecified) | 0.00666
19 | COc1ccc[nH]c1=O | 0.00623
20 | O=C(CCCN1CCC(O)(c2ccc(Cl)cc2)CC1)c1ccc(F)cc1 | 0.00387
21 | CCn1cc(/C=N/O)c(C)n1 | 0.00667
22 | CC(C)(C#N)C(C)(C)c1nn[nH]n1 | 0.00499

Test system: not listed separately
Experiment: inhibitors of larval lipid processing in zebrafish, primary screen, whole organism, PED6 fluorescence, gall bladder and intestine (AID 686);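 note: larvae 5 to 7 days old with five fish per well; signal comes from phospholipase A2 cleavage of quenched PED6 carried via bile; overnight exposure to compound and PED6 before scoring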
Conditions: Zebrafish larvae PED6 lipid processing, fluorescence scoring; screened at 20 µM (by protocol)
Summary of the method: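 system = live zebrafish larvae aged 5-7 days, whole organism | probe or stimulus = ingested quenched lipid PED6 at 100 nM | doses = 20 µM single dose | timing = overnight exposure | detection = fluorescence microscopy with visual scoring of gall bladder and intestine | read-out = visual per-well fluorescence inhibition score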

Row | Compound | outcome
23 | CN1CCN(C2=Nc3cc(Cl)ccc3Nc3ccccc32)CC1 | inactive
24 | CCN(CC)CCNC(=O)c1ccc(N)cc1 | inactive
25 | CCOC(=O)C(OC(=O)c1sc(=S)n(C)c1C)C(C)=O (stereo unspecified) | inactive
26 | COc1ccc(Cn2ccnc2)cc1Br | inactive
27 | CC1(C)CC(=O)C=C(N=CC2=C(O)CC(C)(C)CC2=O)C1 | inactive
28 | CC1(C)CC(=O)C(C=N)=C(O)C1 | inactive
29 | COc1cc(C(=O)Nc2ccccn2)cc(OC)c1OC | inactive
30 | CN(C)CCCN1c2ccccc2CCc2ccccc21 | inactive
31 | CC1(C)S[C@@H]2[C@H](NC(=O)[C@H](N)c3ccccc3)C(=O)N2[C@H]1C(=O)O | inactive
32 | CCOC(=O)C(Oc1ccc(=O)[nH]n1)C(C)=O (stereo unspecified) | inactive
33 | Fc1ccc(C(c2ccc(F)cc2)N2CCN(C/C=C/c3ccccc3)CC2)cc1 | inactive; toxic
34 | O=P(Cc1nnco1)(c1ccccc1)c1ccccc1 | inactive
35 | COc1ccc(OCC(=O)OCCN(C)C)cc1 | inactive
36 | C=CCNc1nc(C2(C)CC3(CC(C)(C)OC3=O)C(=O)O2)cs1 (stereo unspecified) | inactive
37 | CCCCCOc1ccc(Cl)cc1CN1CCOCC1 | inactive
38 | COC(=O)C1C(=O)NCC1c1ccccc1 (stereo unspecified) | inactive
39 | CC(=O)Oc1oc(-c2ccccc2)nc1/C=N/c1ccccn1 | inactive
40 | NC(N)=Nc1nc(CSCC/C(N)=N/S(N)(=O)=O)cs1 | inactive
41 | CC1(C)CC(=O)C=C(NCCO)C1 | inactive
42 | COc1ccc(-c2coc3cc(O)cc(O)c3c2=O)cc1 | inactive

Row | Compound | outcome
43 | O=C(NCCO)C1(c2ccccc2)CCCC1 | inactive
44 | COc1cc2nc(N3CCN(C(=O)C4CCCO4)CC3)nc(N)c2cc1OC (stereo unspecified) | inactive
45 | Nc1nc2c(ncn2COCCO)c(=O)[nH]1 | inactive
46 | Cc1cc(N/C=C/C(=O)c2cccc3ccccc23)no1 | inactive
47 | Cc1nnc(NS(=O)(=O)c2ccc(N)cc2)s1 | inactive
48 | Cc1nc2sc(C)c(C)c2c(=O)o1 | inactive
49 | CC(=O)O[C@@]12CO[C@@H]1C[C@H](O)[C@@]1(C)C(=O)[C@H](O)C3=C(C)[C@@H](OC(=O)[C@H](O)[C@@H](NC(=O)OC(C)(C)C)c4ccccc4)C[C@](O)([C@@H](OC(=O)c4ccccc4)[C@H]21)C3(C)C | inactive
50 | CC[C@H]1CN2CCc3cc(OC)c(OC)cc3[C@@H]2C[C@@H]1C[C@H]1NCCc2cc(OC)c(OC)cc21 | inactive
51 | CC1=NS(=O)(=O)c2cc(Cl)ccc2N1 | inactive
52 | O=C(NCC1CCCCN1)c1cc(OCC(F)(F)F)ccc1OCC(F)(F)F (stereo unspecified) | inactive
53 | CC[C@]1(O)C[C@@H]2CN(CCc3c([nH]c4ccccc34)[C@@](C(=O)OC)(c3cc4c(cc3OC)N(C)[C@H]3[C@@](O)(C(=O)OC)[C@H](OC(C)=O)[C@]5(CC)C=CCN6CC[C@]43[C@@H]65)C2)C1 | inactive
54 | O=C(CCN1CCc2ccccc21)c1ccc2c(c1)OCCO2 | inactive
55 | O=C(c1ccc(N2C(=O)C3CC=C(Cl)CC3C2=O)cc1)N1CCCCC1 (stereo unspecified) | inactive
56 | COc1ccc([C@@H]2Sc3ccccc3N(CCN(C)C)C(=O)[C@@H]2OC(C)=O)cc1 | inactive
57 | COc1ccc[nH]c1=O | inactive
58 | CCn1cc(/C=N/O)c(C)n1 | inactive
59 | C1CNCCNCCCNCCNC1 | inactive
60 | CC(C)(C#N)C(C)(C)c1nn[nH]n1 | inactive
61 | O=C(O)c1ccc(COCC(F)(F)C(F)F)o1 | inactive
